≈ marks a conversion by molar mass, not a printed value.
Tests used:
[1] = test system: Mycobacterium tuberculosis; test: Antimycobacterial activity against wild type Mycobacterium tuberculosis H37Rv ATCC 27294 after 2 weeks; type: functional; conditions: 336 h
How it was run: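 Aerobic MIC99: Mtb H37Rv grown to OD 0.5 in 7H9 broth with 0.05% Tween 80, 0.2% glycerol, ADC; diluted 1:1000. Compounds from DMSO stocks, 2-fold series giving 8 dilutions (1000 μM – 7.8 μM). 2 weeks at 37°C, growth read macroscopically; MIC99 = concentration preventing 99% growth. Three independent determinations.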

[2] = test system: Mycobacterium tuberculosis; test: Antimycobacterial activity against wild type Mycobacterium tuberculosis H37Rv NRP-2 stage after 3 weeks under anaerobic condition; type: functional
How it was run: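 Early-log Mtb in glycerol-free Dubos broth diluted 100-fold, sealed tubes (headspace ratio 0.5), stirred 180 rpm 20 days to NRP-2 (methylene blue reference). Cells exposed to two-fold drug dilutions (1.95-500 μM) with DMSO control, anaerobically at 37°C for 7 days. Washed thrice, serially diluted, spotted on 7H11 agar; after 3 weeks at 37°C, MAC = 90% reduction in visible growth.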

[3] = test system: Mycobacterium tuberculosis; test: Ratio of Kcat/Km for Mycobacterium tuberculosis F420-dependent nitroreductase by Michaelis-Menten equation; parameters: unit not given here
How it was run: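 MBP-tagged Rv3547 (Ddn) expressed in E. coli (300 μM IPTG, 37 °C), amylose-affinity purified. F420H2 made enzymatically with Mtb FGD1, which was heat-inactivated (55°C, 15 min) and removed by ultrafiltration. Reactions in phosphate buffer pH 7.4, 50 μM F420, 0.6 μM enzyme, varying nitroimidazole concentrations, 25°C. Initial rates from absorbance gain at 400 nm (ε400 = 25.71 mM−1 cm−1).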

Row | SMILES | MIC [1] [µM] | MAC [2] [µM] | kcat/Km [3]
1 | O=[N+]([O-])c1cnc2n1C[C@H](O)CC2 | > 100 | >500 | –
2 | COc1nc([N+](=O)[O-])cn1CCOCc1ccc(OC(F)(F)F)cc1 | 6.25 (≈ 2.26 µg/mL) | 250 | 0.03
3 | FC(F)(F)Oc1ccc(CO[C@@H]2COc3nccn3C2)cc1 | > 160 | >500 | –
4 | Cc1ncc([N+](=O)[O-])n1CCOCc1ccc(OC(F)(F)F)cc1 | > 145 | 250 | 0.005
5 | CO[C@@H]1COc2nc([N+](=O)[O-])cn2C1 | > 125 | 250 | 0.0079
6 | O=[N+]([O-])c1cnc2n1C[C@H](O)CO2 | 12.5 (≈ 2.31 µg/mL) | 125 | 0.003
7 | O=[N+]([O-])c1cnc2n1C[C@H](OCc1ccc(OC(F)(F)F)cc1)CO2 | 4 (≈ 1.44 µg/mL) | 31.25 | 0.0817
8 | O=[N+]([O-])c1cn2c(n1)CC[C@@H](OCc1ccc(OC(F)(F)F)cc1)C2 | 25 (≈ 8.93 µg/mL) | 250 | 0.0235
9 | Cc1nc([N+](=O)[O-])cn1CCOCc1ccc(OC(F)(F)F)cc1 | > 145 | >500 | –
10 | O=[N+]([O-])c1cnc2n1C[C@@H](O)CC2 | > 100 | >100 | –
11 | O=[N+]([O-])c1cn2c(n1)OC[C@@H](OCc1ccc(OC(F)(F)F)cc1)C2 [PRETOMANID] | 0.8 (≈ 0.287 µg/mL) | 8 | 0.145
12 | COc1ncc([N+](=O)[O-])n1CCO | > 100 | >500 | –
13 | Cc1ncc([N+](=O)[O-])n1CCO [METRONIDAZOLE] | > 300 | 62.5 | –
14 | O=[N+]([O-])c1cn2c(n1)OC[C@@H](O)C2 | > 100 | 250 | 0.005
15 | O=[N+]([O-])c1cn2c(n1)C=C[C@@H](OCc1ccc(OC(F)(F)F)cc1)C2 | 25 (≈ 8.88 µg/mL) | 62.5 | 0.0476
16 | Cc1nc([N+](=O)[O-])cn1CCO | > 300 | >500 | –
